Screens from PubChem BioAssay.
The list is not random: actives were taken first. Their share in the collection is about 2.2%.
PMI act satM6P = activators of human phosphomannose isomerase at near-saturating mannose 6-phosphate. hit rate 0.34% among 190,000. activation factor at 20 µM. coupled PMI enzyme assay, resazurin fluorescence, 20 min; stronger effect = higher value; 1 = untreated enzyme, 0 = substrate-free blank. P34949;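 active = activation factor of 2 or more at 20 µM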
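Test system: human phosphomannose isomerase with PGI, G6PDH, diaphorase coupling enzymes; Amount: PMI at 15 ng/mL final; Reagent: Mannose-6-phosphate 1.0 mM (near-saturating) plus 0.22 mM NADP+; Timing: 20 min, room temperature; Technique: resorufin fluorescence at Ex 544/Em 590 nm; Dosing: 20 µM single dose.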
G6PDH CS = inhibits Leuconostoc G6PDH, flagging false hits in G6PDH-based assays | Purified L. mesenteroides G6PDH, diaphorase/resazurin coupled fluorescence, 45 min | inhibition, % at 5 µM | hit rate 0.12% among 200,000; in the data active = inhibition above about 50%
ROMK mod = human ROMK K+ channel modulation, primary screen; Tet-inducible ROMK, thallium flux fluorescence; actives lie on both sides; B-score at 10 µM; hit rate 2% among 130,000;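 active = signal ratio slope over the read window, or its plate-corrected B-score, at least 3 SD from the plate mean, either direction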;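 note: B-score of the F/F0 ratio slope over 7 to 12 s after thallium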
Target sequence (P48048 whole entry, looked up): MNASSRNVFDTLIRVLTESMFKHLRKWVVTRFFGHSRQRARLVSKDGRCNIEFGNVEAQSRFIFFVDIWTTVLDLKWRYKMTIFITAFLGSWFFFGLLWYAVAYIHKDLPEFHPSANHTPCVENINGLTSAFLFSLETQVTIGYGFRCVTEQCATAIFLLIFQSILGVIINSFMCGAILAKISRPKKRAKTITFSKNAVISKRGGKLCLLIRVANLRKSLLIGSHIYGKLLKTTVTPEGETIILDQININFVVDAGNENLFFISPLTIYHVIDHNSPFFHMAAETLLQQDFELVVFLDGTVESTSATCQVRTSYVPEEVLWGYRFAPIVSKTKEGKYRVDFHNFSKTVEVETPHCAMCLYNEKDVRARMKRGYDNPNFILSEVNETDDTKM
Diaphorase inh = diaphorase inhibition or chemical oxidation counter-screen | AID 1217 | hit rate 0.69% among 190,000 | inhibition, % at 20 µM | diaphorase resazurin-to-resorufin fluorescence, NADH, 16 min; bacterial (C. kluyveri) enzyme, not human;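 active = primary screen inhibition at 20 µM above a set limit, cut at about 50% in these data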;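 note: plate controls were DMSO with full reaction for no effect and wells lacking NADH for full effect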
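Test system: Clostridium kluyveri diaphorase enzyme / Quantity: diaphorase at 0.14 U/mL in enzyme working solution / Incubation: 16-min room-temperature incubation before reading / Benchmarks: NADH-free wells as positive control, DMSO-only neutral wells / Signal: resorufin fluorescence 544/590 nm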
PMI act = increases human mannose-6-phosphate isomerase activity. AID 1214. purified human PMI, coupled resazurin fluorescence, 20 min; stronger effect = higher value; 1 = vehicle control, 0 substrate-free wells. P34949. hit rate 0.005% among 190,000. activation factor at 20 µM;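 active = activation factor of 2 or more at 20 µM, relative to plate controls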
Diaph act CS = counter-screen for diaphorase-based assays: diaphorase activators and chemical reducers; Diaphorase/resazurin coupled assay, resorufin fluorescence, 16 min; stronger effect = higher value; 1 = vehicle wells, 0 = NADH-free wells; activation factor at 20 µM; hit rate 0.005% among 190,000; AID 1229;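 active = diaphorase activity raised at least twofold by the compound at 20 µM; inactive = activation factor below 2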
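Test system: Clostridium kluyveri diaphorase, purified enzyme; input: enzyme 0.07 U/mL final; buffer or medium: 50 mM HEPES pH 7.4 with 4.542 mM MgCl2, 0.005% Tween 20; also added: 0.114 mM NADH and 0.1 mM resazurin, final amounts; schedule: 16 min enzyme reaction, ambient temperature; technique: fluorescence of resorufin, 544 nm excitation, 590 nm emission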
ROMK retest = confirmation of human ROMK potassium channel modulators. shares compounds with ROMK mod. ROMK thallium flux, fluorescence ratio; stronger effect = lower value. normalized thallium flux (F/F0 slope) at 10 µM. hit rate 54% among 3,000;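 active = Flux at 10 µM at least 3 SD below or above vehicle control mean in one or both replicates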
* hit, by the source's call.

Results for Cc1ccc(-n2c(O)c(/C=N/NC(=O)C3COc4ccccc4O3)c3ccccc3c2=O)cc1 (centres undefined) ?
PMI act satM6P: 1.3; G6PDH CS: -12; ROMK mod: -2.7*; Diaphorase inh: 20; PMI act: 1.3; Diaph act CS: 0.8; ROMK retest: 0.052*

How did Cc1[nH]n(-c2ccc(C(=O)O)cc2)c(=O)c1CCO do in these assays?
PMI act satM6P: 1; G6PDH CS: -2; ROMK mod: 3.8*; Diaphorase inh: 6; PMI act: 1.3; Diaph act CS: 0.9; ROMK retest: 0.081

What do the screens show for `Cc1ccc([C@@H]2C3COCC=C3C(C#N)=C(N)C2(C#N)C#N)o1` (some centres undefined)?
PMI act satM6P: 0.5; G6PDH CS: 1; ROMK mod: -4.5*; Diaphorase inh: 35; PMI act: 0.8; Diaph act CS: 0.6; ROMK retest: 0.046*

How did CC(=O)Nc1ccc(S(=O)(=O)Oc2ccc3c(c2)C(C)=CC(C)(C)N3)cc1 do in these assays?
PMI act satM6P: 0.7; G6PDH CS: 12; Diaphorase inh: 27; PMI act: 0.8; Diaph act CS: 0.7

What do the screens show for `Cc1ccc(/C=C2\SC(=S)N(C3CCS(=O)(=O)C3)C2=O)cc1` (centres undefined)?
PMI act satM6P: 1; G6PDH CS: 10; Diaphorase inh: -2; PMI act: 1.1; Diaph act CS: 1

How did Cc1ccc(NC(=O)c2ccc3ccccc3n2)cc1S(=O)(=O)N(C)C do in these assays?
PMI act satM6P: 1.1; G6PDH CS: -4; ROMK mod: 0.22; Diaphorase inh: 20; PMI act: 1; Diaph act CS: 0.8

Results for O=C(N/N=C/c1ccc([N+](=O)[O-])o1)C1CC1 ?
PMI act satM6P: 0.7; G6PDH CS: 9; ROMK mod: -1.2; Diaphorase inh: 22; PMI act: 1.1; Diaph act CS: 0.8

Results for Cc1nn(C)c(C)c1S(=O)(=O)N1CCC(CO)(CC2CCCCO2)CC1 (centres undefined) ?
PMI act satM6P: 1; G6PDH CS: 7; ROMK mod: 0.4; Diaphorase inh: 9; PMI act: 1; Diaph act CS: 0.9

How did CCn1c(SCC(=O)c2ccc3c(c2)Cc2ccccc2-3)nnc1-c1ccc(N)cc1 do in these assays?
PMI act satM6P: 1.1; G6PDH CS: 10; Diaphorase inh: -5; PMI act: 1.1; Diaph act CS: 1.1

How did COc1ccc(C(=O)OCCNC(=O)c2c(Cl)nc3ccccn23)cc1 do in these assays?
PMI act satM6P: 1; G6PDH CS: 2; Diaphorase inh: 10; PMI act: 1; Diaph act CS: 0.9; ROMK retest: 0.059*

What do the screens show for `CCN(CC)C(=O)CSC(=Nc1ccccc1F)NC#N`?
PMI act satM6P: 1; G6PDH CS: -1; ROMK mod: -0.93; Diaphorase inh: 0; PMI act: 1; Diaph act CS: 1

Results for Cc1ccc2nc3c(cc(C#N)c(=N)n3Cc3cccnc3)c(=O)n2c1 ?
G6PDH CS: 6; ROMK mod: -2.1

What do the screens show for `CNS(=O)(=O)c1cc2c3c(cccc3c1)C(=O)NC2=O`?
PMI act satM6P: 0.9; G6PDH CS: 2; ROMK mod: 1.1; Diaphorase inh: 19; PMI act: 1; Diaph act CS: 0.8

How did CCOC(=O)N1CCC(n2c(SCC(=O)Nc3ccccc3OC)nc3ccccc3c2=O)CC1 do in these assays?
PMI act satM6P: 0.8; G6PDH CS: 4; ROMK mod: -4.2*; Diaphorase inh: 30; PMI act: 0.7; Diaph act CS: 0.7; ROMK retest: 0.065*

What do the screens show for `COc1cc(NC(=O)c2cc(-c3cccs3)on2)cc(OC)c1OC`?
PMI act satM6P: 0.9; G6PDH CS: 4; ROMK mod: 4.1*; Diaphorase inh: 16; PMI act: 0.9; Diaph act CS: 0.8; ROMK retest: 0.084

Results for CCSc1ncnc2c1sc1nc(-c3ccco3)c3c(c12)CC(C)(C)OC3 ?
PMI act satM6P: 0.9; G6PDH CS: -9; Diaphorase inh: 26; PMI act: 0.9; Diaph act CS: 0.7; ROMK retest: 0.08

What do the screens show for `COc1ccccc1N1CCN(Cc2ccc(OC)c(OC)c2OC)CC1`?
PMI act satM6P: 1; G6PDH CS: 3; ROMK mod: -0.056; Diaphorase inh: 1; PMI act: 1; Diaph act CS: 1

How did O=C1CC(C(=O)NC2CCCCC2)C2(CCCCC2)O1 (centres undefined) do in these assays?
PMI act satM6P: 1; G6PDH CS: 5; ROMK mod: -0.15; Diaphorase inh: 16; PMI act: 0.9; Diaph act CS: 0.8

How did CC(C)(C)c1cc(C(=O)Nc2ccc(F)cc2)n(Cc2ccc(F)cc2)n1 do in these assays?
ROMK mod: 0.045

How did COc1ccc(C(=O)C2CCCN(S(=O)(=O)c3cccnc3)C2)c(C)c1 (centres undefined) do in these assays?
PMI act satM6P: 1; G6PDH CS: 13; ROMK mod: -8.6*; Diaphorase inh: 10; PMI act: 1; Diaph act CS: 0.9; ROMK retest: 0.075

Results for O=c1c2cc(Cl)ccc2nc(-c2ccc(Cl)c(Cl)c2)n1O ?
ROMK retest: 0.18*

Results for COc1cc(/C=C2\SC(=S)N(NC(=O)c3cccnc3)C2=O)ccc1O ?
ROMK mod: -4.2*; ROMK retest: 0.058*

Results for O=C1CC(=O)N(Cc2ccco2)C(=O)N1 ?
PMI act satM6P: 1.5; G6PDH CS: 1; Diaphorase inh: 4; PMI act: 1.2; Diaph act CS: 1

Results for COc1ccccc1N1CCN(C(=O)c2cc(-c3ccc(C)cc3)on2)CC1 ?
PMI act satM6P: 0.9; G6PDH CS: 3; ROMK mod: -1.4; Diaphorase inh: 14; PMI act: 0.8; Diaph act CS: 0.9

What do the screens show for `COc1ccc(Cl)cc1NC(=S)N(CCCN1CCOCC1)Cc1cn(C)c2ccccc12`?
PMI act satM6P: 0.9; G6PDH CS: 1; ROMK mod: -3.9*; Diaphorase inh: 0; PMI act: 0.8; Diaph act CS: 1; ROMK retest: 0.078

How did O=C(Cn1nnc(-c2ccccc2)n1)N/N=C/c1ccco1 do in these assays?
PMI act satM6P: 1; G6PDH CS: 7; ROMK mod: -12*; Diaphorase inh: 14; PMI act: 1; Diaph act CS: 0.9; ROMK retest: 0.072
